This is an account of results in ChEMBL document CHEMBL1152588, “New potent P-glycoprotein modulators with the cucurbitane scaffold and their synergistic interaction with doxorubicin on resistant cancer cells” (Bioorg Med Chem, 2009).

Series [1] has as its system L5178Y. The series is described as follows: Reversal of human MDR1-mediated multidrug resistance in mouse L5178Y cells expressing MDR1 assessed as mean fluorescence intensity of rhodamine-123 uptake after 10 mins by flow cytometry. The format is functional. A digest of the protocol: (§1)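 Parental and MDR1-transfected L5178 cells at 2×10^6/mL in serum-free McCoy's 5A. Compound (0.5–20 µM; verapamil 22 µM as positive control) added 10 min at room temperature, then rhodamine 123 20 min at 37 °C. Cells washed twice, resuspended in PBS, flow cytometry on 10,000 cells (FSC, SSC, mean FL-1). FAR = (MDR treated/MDR control)/(parental treated/parental control); single representative experiment.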

Series [2] deals with T1, ATP-dependent translocase ABCB1 (Homo sapiens, UniProt P08183). Briefly: Reversal of human MDR1-mediated multidrug resistance in mouse L5178Y cells expressing MDR1 assessed as side scatter count measured by cell size ratio at 2 uM after 10 mins by flow cytometry. The format is cell-based. The method in brief: as §1
T1 sequence (P08183 whole entry): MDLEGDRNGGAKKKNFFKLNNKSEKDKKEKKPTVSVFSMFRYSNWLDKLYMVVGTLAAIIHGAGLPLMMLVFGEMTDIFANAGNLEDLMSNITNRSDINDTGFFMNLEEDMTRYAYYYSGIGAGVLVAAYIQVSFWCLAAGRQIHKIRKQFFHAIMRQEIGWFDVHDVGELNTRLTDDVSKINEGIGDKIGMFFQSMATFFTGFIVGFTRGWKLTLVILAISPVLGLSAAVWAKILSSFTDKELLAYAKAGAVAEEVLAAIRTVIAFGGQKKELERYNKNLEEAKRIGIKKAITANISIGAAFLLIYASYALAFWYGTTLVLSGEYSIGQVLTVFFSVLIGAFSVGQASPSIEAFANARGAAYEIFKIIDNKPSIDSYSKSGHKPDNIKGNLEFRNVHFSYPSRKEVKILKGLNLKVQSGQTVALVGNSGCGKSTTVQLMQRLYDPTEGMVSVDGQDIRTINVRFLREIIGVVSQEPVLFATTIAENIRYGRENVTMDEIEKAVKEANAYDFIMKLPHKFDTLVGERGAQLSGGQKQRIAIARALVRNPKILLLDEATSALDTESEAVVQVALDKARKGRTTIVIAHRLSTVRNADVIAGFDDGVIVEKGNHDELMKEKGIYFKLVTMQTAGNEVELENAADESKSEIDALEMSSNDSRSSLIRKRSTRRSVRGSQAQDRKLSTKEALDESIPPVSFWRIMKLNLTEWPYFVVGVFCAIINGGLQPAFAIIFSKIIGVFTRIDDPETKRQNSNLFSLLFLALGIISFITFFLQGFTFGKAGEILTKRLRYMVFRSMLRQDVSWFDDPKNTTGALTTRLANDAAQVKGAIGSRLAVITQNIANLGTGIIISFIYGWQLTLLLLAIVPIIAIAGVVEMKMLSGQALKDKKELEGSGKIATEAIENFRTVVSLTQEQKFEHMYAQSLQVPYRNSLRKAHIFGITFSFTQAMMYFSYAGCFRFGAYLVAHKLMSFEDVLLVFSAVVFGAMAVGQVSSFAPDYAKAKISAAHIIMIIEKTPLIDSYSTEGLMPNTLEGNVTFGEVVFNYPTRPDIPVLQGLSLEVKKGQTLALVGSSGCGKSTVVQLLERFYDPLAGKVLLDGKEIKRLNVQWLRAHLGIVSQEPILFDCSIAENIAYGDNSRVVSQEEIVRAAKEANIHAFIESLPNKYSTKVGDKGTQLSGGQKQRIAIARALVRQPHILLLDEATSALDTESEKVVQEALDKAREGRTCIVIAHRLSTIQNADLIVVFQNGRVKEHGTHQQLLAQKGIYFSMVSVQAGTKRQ
Series [3] deals with L5178Y. The series is described as follows: Antiproliferative activity against mouse L5178Y cells after 72 hrs by MTT assay. The format is functional. The settings on record: read-out: ID50 (the source's name). A digest of the protocol: (§2)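 L5178 mouse T-cell lymphoma cells, parental or transfected with human MDR1 via pHa MDR1/A retrovirus. Transfected cells were kept under 60 ng/mL colchicine. Cells grew in McCoy's 5A with 10% heat-inactivated horse serum at 37 °C, 5% CO2. 1×10^4 cells/well with rising compound concentrations, 72 h at 37 °C. MTT 4 h, SDS 10% overnight, OD 550 nm (ref 630 nm). % inhibition vs cell/medium controls; ID50 mean ± SD of three experiments.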
Background: Tetrazolium dyes change colour on reduction, which living cells bring about.

Series [4] concerns the target T1, ATP-dependent translocase ABCB1. Briefly: Reversal of human MDR1-mediated multidrug resistance in mouse L5178Y cells expressing MDR1 assessed as side scatter count measured by cell size ratio at 20 uM after 10 mins by flow cytometry. The format is cell-based. The method in brief: as §1
For series [5] the target is unchanged. The series is described as follows: Reversal of human MDR1-mediated multidrug resistance in mouse L5178Y cells expressing MDR1 assessed as forward scatter count measured by cell size ratio at 2 uM after 10 mins by flow cytometry. The format is cell-based. A digest of the protocol: as §1
The target is the same in series [6]. Briefly: Reversal of human MDR1-mediated multidrug resistance in mouse L5178Y cells expressing MDR1 assessed as mean fluorescence intensity of rhodamine-123 uptake at 2 uM after 10 mins by flow cytometry. The format is cell-based. The method in brief: as §1
(In general: Flow cytometry measures light scatter and fluorescence of single cells or particles in a stream.)

Series [7] shares this target. Briefly: Reversal of human MDR1-mediated multidrug resistance in mouse L5178Y cells expressing MDR1 assessed as side scatter count measured by cell size ratio at 1 uM after 10 mins by flow cytometry. The format is cell-based. A digest of the protocol:
as §1

Series [8] has the same target. Briefly: Reversal of human MDR1-mediated multidrug resistance in mouse L5178Y cells expressing MDR1 assessed as mean fluorescence intensity of rhodamine-123 uptake at 1 uM after 10 mins by flow cytometry. The format is cell-based. The method in brief: as §1
Series [9] shares this target. The series is described as follows: Reversal of human MDR1-mediated multidrug resistance in mouse L5178Y cells expressing MDR1 assessed as fluorescence activity ratio at 20 uM after 10 mins by rhodamine-123 exclusion test. The format is cell-based. A digest of the protocol: as §1
The target is the same in series [10]. The series is described as follows: Reversal of human MDR1-mediated multidrug resistance in mouse L5178Y cells expressing MDR1 assessed as mean fluorescence intensity of rhodamine-123 uptake at 0.5 uM after 10 mins by flow cytometry. The format is cell-based. A digest of the protocol:
as §1

Series [11] has the same target. Briefly: Reversal of human MDR1-mediated multidrug resistance in mouse L5178Y cells expressing MDR1 assessed as forward scatter count measured by cell size ratio at 1 uM after 10 mins by flow cytometry. The format is cell-based. A digest of the protocol: as §1
The target is the same in series [12]. The series is described as follows: Reversal of human MDR1-mediated multidrug resistance in mouse L5178Y cells expressing MDR1 assessed as forward scatter count measured by cell size ratio at 0.5 uM after 10 mins by flow cytometry. The format is cell-based. A digest of the protocol: as §1
The target is the same in series [13]. Briefly: Reversal of human MDR1-mediated multidrug resistance in mouse L5178Y cells expressing MDR1 assessed as fluorescence activity ratio at 1 uM after 10 mins by rhodamine-123 exclusion test. The format is cell-based. A digest of the protocol: as §1
Series [14] concerns L5178Y. The series is described as follows: Reversal of multidrug resistance in mouse L5178Y cells assessed as mean fluorescence intensity of rhodamine-123 uptake after 10 mins by flow cytometry. The format is functional. The method in brief: as §1
Series [15] relates to L5178Y. Briefly: Potentiation of doxorubicin-induced anticancer activity against mouse L5178Y cells expressing MDR1 assessed as fractional inhibitory concentration after 72 hrs by checkerboard microplate assay. The format is functional. A digest of the protocol:
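Checkerboard combination on MDR1-transfected L5178 lymphoma cells: doxorubicin diluted along one plate axis, resistance modifier along the other; 5×10^4 cells/well; 72 h at 37 °C in CO2 incubator; growth read by MTT staining. FIC = ID50 in combination/ID50 alone for each agent; summed FIX <0.5 synergism, 0.51–1 additive, 1–2 indifferent, >2 antagonism.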

Series [16] has as its target T1, ATP-dependent translocase ABCB1. Briefly: Reversal of human MDR1-mediated multidrug resistance in mouse L5178Y cells expressing MDR1 assessed as side scatter count measured by cell size ratio at 0.5 uM after 10 mins by flow cytometry. The format is cell-based. A digest of the protocol: as §1
The target is the same in series [17]. The series is described as follows: Reversal of human MDR1-mediated multidrug resistance in mouse L5178Y cells expressing MDR1 assessed as fluorescence activity ratio at 2 uM after 10 mins by rhodamine-123 exclusion test. The format is cell-based. The method in brief:
as §1

In series [18] the test system is L5178Y. Briefly: Antiproliferative activity against multidrug resistance mouse L5178Y cells expressing human MDR1 after 72 hrs by MTT assay. The format is functional. The settings on record: read-out: ID50 (the source's name). The method in brief: as §2
Series [19] in a line: Octanol-water partition coefficient, log D of the compound. The format is physicochemical.
The target in series [20] is T1, ATP-dependent translocase ABCB1. Briefly: Reversal of human MDR1-mediated multidrug resistance in mouse L5178Y cells expressing MDR1 assessed as forward scatter count measured by cell size ratio at 20 uM after 10 mins by flow cytometry. The format is cell-based. The method in brief:
as §1

Series [21] has the same target. Briefly: Reversal of human MDR1-mediated multidrug resistance in mouse L5178Y cells expressing MDR1 assessed as fluorescence activity ratio at 0.5 uM after 10 mins by rhodamine-123 exclusion test. The format is cell-based. The method in brief: as §1
The target is the same in series [22]. Briefly: Reversal of human MDR1-mediated multidrug resistance in mouse L5178Y cells expressing MDR1 assessed as mean fluorescence intensity of rhodamine-123 uptake at 20 uM after 10 mins by flow cytometry. The format is cell-based. The method in brief: as §1
The subject of series [23] is L5178Y. Briefly: Reversal of human MDR1-mediated multidrug resistance in mouse L5178Y cells expressing MDR1 fluorescence activity ratio of rhodamine-123 uptake after 10 mins by flow cytometry.

As usually defined, the logD is lipophilicity at a set pH, counting ionised and neutral species. Take `CO[C@H]1C=C2[C@@H](CC[C@H](O)C2(C)C)[C@]2(C)CC[C@]3(C)[C@@H]([C@H](C)C[C@@H](O)C=C(C)C)CC[C@@]3(C)[C@H]12` [KARAVELAGENIN C]: the Activity with L5178Y [1] worked out at 9.5; in series [2], 215.4; in [4], 206.8; in series [5], 468.8; in series [6], 365.7; in series [7] it was 217.8. Moreover, the Activity in [8] was found to be 130; in series [9], 46; in series [10], 12.7; in series [11] it was 460.7; in [12] it was 456.4; in series [13] it was 15. Further, the Activity with L5178Y [14] was found to be 1034.3; in series [16], 215.3; in series [17], 42.1; in series [20] it was 551.8; in series [21] it was 1.5; in series [22], 399.5. In addition, the IC50 was 6.3 µM in the series on L5178Y [3] and 16.8 µM with L5178Y [18]. For the same compound, the “fractional inhibitory concentration index (FICI)” value in the series on L5178Y [15] is listed as 0.28. Besides, the logD in series [19] amounted to 7.3.

Take `COc1ccc(CCN(C)CCCC(C#N)(c2ccc(OC)c(OC)c2)C(C)C)cc1OC` (centres undefined) [VERAPAMIL]: the Activity in the series on L5178Y [1] worked out at 97.1. Further, the FAR in the series on L5178Y [23] stood at 7.4.
